Laboratory results reported in ChEMBL document CHEMBL3227988, “Synthesis and antiviral activities of arabinofuranosyl-5-ethylpyrimidine nucleosides. Selective antiherpes activity of 1-(beta-D-arabinofuranosyl)-5-ethyluracil” (J Med Chem, 1979).
≈ marks a conversion by molar mass, not a printed value. Calls of active or inactive are those of the source. The rule behind the calls is not given here.

Tests used:
Human alphaherpesvirus 1 [1] = assay: Antiviral activity against Herpes simplex virus-1 KOS infected in primary rabbit kidney cells assessed as inhibition of virus-induced cytopathogenicity treated immediately after virus adsorption measured 2 to 3 days after virus infection; assay type: functional; conditions: Human alphaherpesvirus 1, KOS
[2] = test system: Vesicular stomatitis virus; assay: Antiviral activity against Vesicular stomatitis virus infected in primary rabbit kidney cells assessed as inhibition of virus-induced cytopathogenicity treated immediately after virus adsorption measured 2 to 3 days after virus infection; assay type: functional
[3] = Antimetabolic activity against primary rabbit kidney cells assessed as inhibition of [2-14C]dUrd incorporation into DNA after 16 hrs; assay type: ADME, cell-based, Oryctolagus cuniculus
In short: (§1)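 Compound added to primary rabbit kidney cell cultures together with the radiolabeled DNA precursor. Input per 10^? cells: [methyl-3H]dThd 0.12 μCi/0.01 nmol, [2-14C]dUrd 14 μCi/250 nmol. Incorporation measured after 16 h incubation. Value is the concentration giving 50% inhibition of precursor incorporation.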

Human alphaherpesvirus 1 [4] = assay: Antiviral activity against Herpes simplex virus-1 KOS infected in human skin fibroblast cells assessed as inhibition of virus-induced cytopathogenicity treated immediately after virus adsorption measured 2 to 3 days after virus infection; assay type: functional; conditions: Human alphaherpesvirus 1, KOS
[5] = Antiviral index, ratio of minimal toxic dose require to inhibit cellular DNA synthesis in primary rabbit kidney cells by 50% to minimal effective dose require to inhibit HSV1 KOS cytopathogenicity; assay type: toxicity, cell-based
In short: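 Ratio of two doses. Numerator: dose inhibiting cellular DNA synthesis by 50%, measured as dThd or dUrd incorporation over 16 h. Denominator: minimal dose inhibiting HSV-1 KOS cytopathogenicity. For the CPE assay, virus input was 100 CCID50 per culture and compound was added right after adsorption. CPE was scored once untreated infected controls reached full CPE, generally at 2-3 days.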

Human alphaherpesvirus 2 [6] = assay: Antiviral activity against Herpes simplex virus-2 196 infected in primary rabbit kidney cells assessed as inhibition of virus-induced cytopathogenicity treated immediately after virus adsorption measured 2 to 3 days after virus infection; assay type: functional; conditions: Human alphaherpesvirus 2, 196
Vaccinia virus = assay: Antiviral activity against Vaccinia virus infected in primary rabbit kidney cells assessed as growth inhibition at 100 ug/ml treated immediately after virus adsorption measured 24 to 48 hrs after virus infection; assay type: functional, organism-based; conditions: Orthopoxvirus vaccinia
Human alphaherpesvirus 2 [7] = assay: Antiviral activity against Herpes simplex virus-2 LYONS infected in primary rabbit kidney cells assessed as inhibition of virus-induced cytopathogenicity treated immediately after virus adsorption measured 2 to 3 days after virus infection; assay type: functional; conditions: Human alphaherpesvirus 2, LYONS
Human alphaherpesvirus 1 [8] = assay: Antiviral activity against Herpes simplex virus-1 KOS infected in primary rabbit kidney cells assessed as log reduction in virus yield at 100 ug/ml treated immediately after virus adsorption measured 24 to 48 hrs after virus infection; assay type: functional
[9] = Antimetabolic activity against primary rabbit kidney cells assessed as inhibition of [methyl-3H]dThd incorporation into DNA after 16 hrs; assay type: ADME, cell-based, Oryctolagus cuniculus; in short: as §1
Human alphaherpesvirus 2 [10] = assay: Antiviral activity against Herpes simplex virus-2 LYONS infected in primary rabbit kidney cells assessed as inhibition of virus-induced cytopathogenicity at 200 ug/ml treated immediately after virus adsorption measured 2 to 3 days after virus infection; assay type: functional, organism-based
Human alphaherpesvirus 1 [11] = assay: Antiviral activity against Herpes simplex virus-1 KOS infected in human skin fibroblast cells assessed as inhibition of virus-induced cytopathogenicity at 200 ug/ml treated immediately after virus adsorption measured 2 to 3 days after virus infection; assay type: functional, organism-based
Human alphaherpesvirus 2 [12] = assay: Antiviral activity against Herpes simplex virus-2 196 infected in primary rabbit kidney cells assessed as inhibition of virus-induced cytopathogenicity at 200 ug/ml treated immediately after virus adsorption measured 2 to 3 days after virus infection; assay type: functional, organism-based
Human alphaherpesvirus 1 [13] = assay: Antiviral activity against Herpes simplex virus-1 KOS infected in primary rabbit kidney cells assessed as inhibition of virus-induced cytopathogenicity at 200 ug/ml treated immediately after virus adsorption measured 2 to 3 days after virus infection; assay type: functional, organism-based

| Compound | MIC (Human alphaherpesvirus 1 [1]) [µg/mL] | MIC [2] [µg/mL] | MIC [3] [µg/mL] | MIC (Human alphaherpesvirus 1 [4]) [µg/mL] | selectivity ratio [5] | MIC (Human alphaherpesvirus 2 [6]) [µg/mL] | inhibition (Vaccinia virus) | MIC (Human alphaherpesvirus 2 [7]) [µg/mL] | log10PFU/ml (Human alphaherpesvirus 1 [8]) | MIC [9] [µg/mL] | inhibition (Human alphaherpesvirus 2 [10]) | inhibition (Human alphaherpesvirus 1 [11]) | inhibition (Human alphaherpesvirus 2 [12]) | inhibition (Human alphaherpesvirus 1 [13]) |
| --- | --- | --- | --- | --- | --- | --- | --- | --- | --- | --- | --- | --- | --- | --- |
| CCc1cn([C@@H]2O[C@H](CO)[C@@H](O)[C@@H]2O)c(=O)nc1N | 100 (≈ 369 µM) | > 200 | > 200 | 20 (≈ 73.7 µM) | – | – | – | – | – | – | – | – | – | – |
| CCc1cn([C@@H]2O[C@H](CO)[C@@H](O)[C@@H]2O)c(=O)[nH]c1=O | 2 (≈ 7.35 µM) | > 200 | > 200 | 2 (≈ 7.35 µM) | > 100 | 20 (≈ 73.5 µM) | inactive | 10 (≈ 36.7 µM) | >3 | > 200 | – | – | – | – |
| O=c1ccn([C@@H]2O[C@H](CO)[C@@H](O)[C@@H]2O)c(=O)[nH]1 [ARAURIDINE] | 20 (≈ 81.9 µM) | > 200 | > 400 | 20 (≈ 81.9 µM) | – | 20 (≈ 81.9 µM) | – | 20 (≈ 81.9 µM) | – | 300 (≈ 1230 µM) | – | – | – | – |
| CCc1cn([C@H]2O[C@H](CO)[C@@H](O)[C@@H]2O)c(=O)nc1N | – | – | – | – | – | – | – | – | – | – | inactive | inactive | inactive | inactive |
| CCc1cn([C@H]2O[C@H](CO)[C@@H](O)[C@@H]2O)c(=O)[nH]c1=O | – | – | – | – | – | – | – | – | – | – | inactive | inactive | inactive | inactive |
| Nc1ccn([C@@H]2O[C@H](CO)[C@@H](O)[C@@H]2O)c(=O)n1 [CYTARABINE] | 0.03 (≈ 0.123 µM) | 4 (≈ 16.4 µM) | 0.05 (≈ 0.206 µM) | 0.02 (≈ 0.0822 µM) | – | 0.03 (≈ 0.123 µM) | – | 0.04 (≈ 0.164 µM) | – | 0.1 (≈ 0.411 µM) | – | – | – | – |
| Cc1cn([C@@H]2O[C@H](CO)[C@@H](O)[C@@H]2O)c(=O)[nH]c1=O | 0.2 (≈ 0.775 µM) | > 200 | 300 (≈ 1160 µM) | 0.1 (≈ 0.387 µM) | – | 0.4 (≈ 1.55 µM) | – | 0.3 (≈ 1.16 µM) | – | 300 (≈ 1160 µM) | – | – | – | – |
